Series [1] can be described thus: AUC ratio in orally dosed cynomolgus monkey blood assessed as phosphate metabolite to parent compound. The format is ADME, organism-based, Macaca fascicularis. The settings on record: in vivo, po. Summed up:
(§1)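 Phosphate-to-parent ratio computed as blood AUC ratio after oral dosing in rats, dogs and monkeys.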

Series [2] in a line: AUC ratio in orally dosed Beagle dog blood assessed as phosphate metabolite to parent compound. It is filed as ADME, organism-based, Canis lupus familiaris. The settings on record: in vivo, po. An outline of the steps: as §1
Series [3] deals with Rattus norvegicus. Nature of the series: Antiinflammatory activity in complete freund's adjuvant-induced Lewis rat model of arthritis assessed as effective dose administered via oral gavage once daily by plethysmometric method. It is filed as functional.
Series [4] can be described thus: Terminal half life in Sprague- Dawley rat at 2 mg/kg, iv. It is filed as ADME, organism-based. As to conditions: in vivo, read-out: beta t1/2 (converted). Summed up:
(§2)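 Single IV and oral dosing in male animals, n = 3. Rats were Sprague-Dawley. Vehicle: 18.4% hydroxypropyl-β-cyclodextrin in 13.8 mM citric acid. Blood concentrations followed over time; terminal T1/2 and steady-state volume of distribution taken from the IV dose.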

A short description of series [5]: Clearance in cynomolgus monkey at 1 mg/kg, iv. The format is ADME, organism-based, Macaca fascicularis. As to conditions: in vivo.
Series [6] in a line: Drug concentration in Lewis rat blood assessed as concentration of parent compound at 2 mg/kg, po measured at 24 hrs by LC-MS/MS analysis. It is filed as ADME, organism-based. The settings on record: in vivo, read-out: Ct. An outline of the steps:
(§3)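 Lewis rats (n = 2−4) dosed orally at 0.5, 1, 2 or 5 mg/kg; blood parent and phosphate metabolite concentrations and lymphocyte counts taken 4 and 24 h post-dose; phosphate-to-parent ratio from 24 h levels; significance versus vehicle by ANOVA with Dunnett's test.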

A short description of series [7]: Terminal half life in dog at 1 mg/kg, po. The format is ADME, organism-based, Canis lupus familiaris. As to conditions: in vivo, read-out: beta t1/2 (converted).
Series [8] can be described thus: Cardiotoxicity in human iPSC derived cardiomyocytes assessed as change in heart rate at 10 nM measured over 2 hrs by multi-electrode array relative to control. The format is toxicity, cell-based. As to conditions: stem cell-derived cardiomyocyte, 0.01 µM. An outline of the steps:
(§4)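 Phosphate metabolite of each compound prepared and tested on cultured human induced pluripotent stem cell-derived cardiomyocytes at 1 and 10 nM; beat rate change averaged over three or more replicates per concentration unless noted (some n = 2).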

The subject of series [9] is Rattus norvegicus. Nature of the series: Antiinflammatory activity in complete freund's adjuvant-induced Lewis rat model of arthritis assessed as reduction in paw swelling at 0.3 mg/kg, po administered via gavage once daily and measured at day 13 to 20 by plethysmometric method relative to control. The format is functional. On the set-up: scale not given: the % may be the effect or the level left. The settings on record: time 13-20 day.

A short description of series [10]: Drug concentration in Lewis rat blood assessed as concentration of parent compound at 2 mg/kg, po measured at 4 hrs by LC-MS/MS analysis. The format is ADME, organism-based. The settings on record: Lewis, blood, read-out: Ct. An outline of the steps: as §3
Series [11] is described as follows: AUC ratio in orally dosed Sprague-Dawley rat blood assessed as phosphate metabolite to parent compound. It is filed as ADME, organism-based. The settings on record: in vivo, po. An outline of the steps: as §1
The nature of series [12]: Ratio of drug metabolism in Lewis rat blood assessed as phosphate ester metabolite to parent drug at 2 mg/kg, po measured at 24 hrs by LC-MS/MS analysis. It is filed as ADME, organism-based. The settings on record: in vivo. An outline of the steps: as §3
A short description of series [13]: Clearance in Sprague- Dawley rat at 2 mg/kg, iv. It is filed as ADME, organism-based. As to conditions: in vivo.
Series [14] is described as follows: Volume of distribution at steady state in Sprague- Dawley rat at 2 mg/kg, iv. It is filed as ADME, organism-based. The settings on record: in vivo, read-out: Vdss. An outline of the steps:
as §2

The subject of series [15] is Rattus norvegicus. Nature of the series: Reduction in circulating lymphocytes count in Lewis rat at 2 mg/kg, po measured at 4 hrs by hematology analyzer based analysis. The format is functional. On the set-up: scale not given: the % may be the effect or the level left. Summed up:
(§5)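 Lewis rats (n = 2−4) dosed orally; whole-blood lymphocyte counts taken 4 h and 24 h after dosing and reduction expressed versus vehicle-treated rats. Significance by ANOVA with Dunnett's test (p < 0.05 vs vehicle). Blood levels of parent and phosphate metabolite measured at the same time points in this PK/PD screen.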

Series [16] is described as follows: Volume of distribution at steady state in cynomolgus monkey at 1 mg/kg, po or 1 mg/kg, iv. It is filed as ADME, organism-based, Macaca fascicularis. As to conditions: in vivo, read-out: Vdss. Summed up: as §2
A short description of series [17]: Cardiotoxicity in human iPSC derived cardiomyocytes assessed as change in heart rate at 1 nM measured over 2 hrs by multi-electrode array relative to control. The format is toxicity, cell-based. As to conditions: stem cell-derived cardiomyocyte, 0.001 µM. Summed up: as §4
Series [18] is described as follows: Reduction in circulating lymphocytes count in Lewis rat at 2 mg/kg, po measured at 24 hrs by hematology analyzer based analysis. The format is Functional, organism-based. On the set-up: scale not given: the % may be the effect or the level left. The settings on record: in vivo. Summed up: as §5
A short description of series [19]: Half life in Lewis rat at 2 mg/kg, po measured at 4 to 72 hrs. It is filed as ADME, organism-based. As to conditions: Lewis, in vivo, time 4-72 hrs. Summed up: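 Half-life estimated from oral-dosing blood PK profiles in Lewis rats sampled at four time points: 4, 24, 48 and 72 h.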
Series [20] can be described thus: Oral bioavailability in cynomolgus monkey at 1 mg/kg. The format is ADME, organism-based, Macaca fascicularis. The settings on record: in vivo.
The nature of series [21]: Pulmonary toxicity in Lewis rat assessed as fold elevation of BAL protein content at 2 mg/kg, po by chemistry analyzer based analysis relative to control. It is filed as organism-based. As to conditions: in vivo. An outline of the steps: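 Lewis rats dosed orally; bronchoalveolar lavage protein measured at study end, expressed as fold over vehicle control.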
The nature of series [22]: Terminal half life in cynomolgus monkey at 1 mg/kg, po or 1 mg/kg, iv. It is filed as ADME, organism-based, Macaca fascicularis. As to conditions: in vivo, read-out: beta t1/2 (converted). An outline of the steps: as §2

The text below walks through data of ChEMBL document CHEMBL4732158, “Bicyclic Ligand-Biased Agonists of S1P: Exploring Side Chain Modifications to Modulate the PK, PD, and Safety Profiles” (J Med Chem, 2021).

A value given as a limit tells only on which side of the number the result lay.

For orientation: ED50 means the midpoint of the dose-response relation. One may read the clearance as the volume of plasma or blood freed of the substance per unit of time. What is called bioavailability is the share of a dose that reaches the circulation, judged against a reference dose that is usually intravenous.

Turning to `COCCCCCC1CCc2cc([C@H]3CC[C@](N)(CO)C3)ccc2C1` (single isomer, unassigned; 24), the entries for the “Ratio AUC” value in series [1], in [2] and in series [11] were under 0.1, 0.31 and 0.3, respectively. Also, the ED50 in series [3] was 0.3 mg/kg. The half-life is 19 h in series [4], 81 h in series [7], 18 h in series [19] and 17 h in [22]. Moreover, the values for the clearance in [5] and in [13] were 9.7 mL/min/kg and 10 mL/min/kg, respectively. Also, in series [6], the concentration was 98 nM. Moreover, the Activity is recorded as -23% in series [8]; 50% in series [9]; 67% in [15]; -7% in series [17]; 82% in [18]. Also, the concentration at 4 h in series [10] was determined as 188 nM. For the same compound, the Ratio in series [12] turned out to be 2.6. The results for the Vd in [14] and in series [16] were 13 L/kg and 9.9 L/kg, respectively. Besides, the bioavailability in series [20] amounted to 69%. Moreover, the “fold change (FC)” value in series [21] worked out at 1.5.
